According to PMC3101112 (Cancer Management and Research, 2011):

Assays:
EPHB4 = EPHB4 (Homo sapiens, UniProt P54760); settings: read-out: Cell-Based Target Inhibition Assays IC50, pEphB4 Y590/Y596; HEK293-Clone 25; stable over-expression of EphB4
[1] = tested on: human ether-à-go-go-related gene (hERG); settings: read-out: hERG IC50; ref data on file, Eli Lilly and Company; cited from earlier work
MV4-11 = experiment: cells; format: cell-based; settings: read-out: Cell-Based Antiproliferation Assay IC50; MV4-11; constitutively active (FLT3 ITD Mutation D835)
EPHA2 = EPHA2 (Homo sapiens, UniProt P29317); experiment: Biochemical inhibition profile, EPHA2; settings: read-out: Biochemical Inhibition Profile IC50, EPHA2
EPHA2, sequence (P29317 24-976): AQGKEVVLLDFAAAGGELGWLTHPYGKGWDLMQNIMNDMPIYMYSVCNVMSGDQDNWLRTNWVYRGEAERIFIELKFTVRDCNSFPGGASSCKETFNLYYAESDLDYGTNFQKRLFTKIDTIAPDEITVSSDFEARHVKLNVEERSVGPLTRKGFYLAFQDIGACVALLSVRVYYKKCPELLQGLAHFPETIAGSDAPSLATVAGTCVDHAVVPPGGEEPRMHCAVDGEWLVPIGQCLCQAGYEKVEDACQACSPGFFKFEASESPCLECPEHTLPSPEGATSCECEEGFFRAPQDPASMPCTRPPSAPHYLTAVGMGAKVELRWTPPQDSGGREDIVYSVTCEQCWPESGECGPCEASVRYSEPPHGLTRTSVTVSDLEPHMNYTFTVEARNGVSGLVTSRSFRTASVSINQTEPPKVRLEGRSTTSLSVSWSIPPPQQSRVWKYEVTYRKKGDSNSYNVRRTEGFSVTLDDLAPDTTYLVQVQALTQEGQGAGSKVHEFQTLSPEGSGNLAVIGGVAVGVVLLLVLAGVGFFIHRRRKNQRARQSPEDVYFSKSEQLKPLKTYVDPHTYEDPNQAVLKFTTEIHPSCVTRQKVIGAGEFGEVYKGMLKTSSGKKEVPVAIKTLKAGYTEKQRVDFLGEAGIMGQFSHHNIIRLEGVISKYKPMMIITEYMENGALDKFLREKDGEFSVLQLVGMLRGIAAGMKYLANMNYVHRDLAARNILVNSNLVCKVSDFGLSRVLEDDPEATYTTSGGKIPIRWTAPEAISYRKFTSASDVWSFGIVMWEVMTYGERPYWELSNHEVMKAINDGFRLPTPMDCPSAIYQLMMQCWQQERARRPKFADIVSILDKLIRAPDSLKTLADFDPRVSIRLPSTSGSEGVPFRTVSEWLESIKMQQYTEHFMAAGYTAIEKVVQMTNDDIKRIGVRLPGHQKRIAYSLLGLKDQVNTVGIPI

VEGF-R3 = VEGF-R3 (Homo sapiens, UniProt P35916); experiment: Biochemical inhibition profile, VEGF-R3; settings: read-out: Biochemical Inhibition Profile IC50, VEGF-R3
cKIT = cKIT (Homo sapiens, UniProt P10721); experiment: Biochemical inhibition profile, cKIT; settings: read-out: Biochemical Inhibition Profile IC50, cKIT
AML blasts = experiment: Antileukemia response assessment in patients; format: in vivo, human
How it was run: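 Response was judged by WHO criteria on bone marrow aspirates taken at baseline and after four weeks of daily oral dosing (two weeks after amendment). Peripheral blast counts were taken daily during the multidose visit. A sustained fall in peripheral blast counts lasting longer than four weeks also counted as a pharmacodynamic response.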

p70S6K = p70S6K (Homo sapiens, UniProt P23443); experiment: Biochemical inhibition profile, p70S6K; settings: at 20 μM
p70S6K, sequence (P23443 whole entry): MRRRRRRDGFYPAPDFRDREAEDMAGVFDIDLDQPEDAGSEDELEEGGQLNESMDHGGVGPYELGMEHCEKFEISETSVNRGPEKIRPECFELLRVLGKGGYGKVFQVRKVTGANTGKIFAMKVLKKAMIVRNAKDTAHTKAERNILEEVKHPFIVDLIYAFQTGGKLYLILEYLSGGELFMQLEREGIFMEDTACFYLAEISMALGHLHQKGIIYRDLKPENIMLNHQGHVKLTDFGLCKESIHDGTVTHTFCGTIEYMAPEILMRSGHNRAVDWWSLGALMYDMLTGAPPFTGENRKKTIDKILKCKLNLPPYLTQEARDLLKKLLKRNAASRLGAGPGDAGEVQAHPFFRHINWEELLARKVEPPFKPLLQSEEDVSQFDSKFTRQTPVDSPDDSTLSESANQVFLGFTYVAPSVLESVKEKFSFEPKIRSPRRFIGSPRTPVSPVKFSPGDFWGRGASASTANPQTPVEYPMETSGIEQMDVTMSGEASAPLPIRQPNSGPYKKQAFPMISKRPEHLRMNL

RAF = experiment: Biochemical inhibition profile, RAF; design: species or system Human; settings: read-out: Biochemical Inhibition Profile IC50, RAF
KDR = KDR (Homo sapiens, UniProt P35968); experiment: Biochemical inhibition profile, KDR; settings: read-out: Biochemical Inhibition Profile IC50, KDR
[2] = also reversible lymphoid necrosis of Peyer's patches, skin depigmentation or whitening of the hair; cited from earlier work
EPHB1 = EPHB1 (Homo sapiens, UniProt P54762); experiment: Biochemical inhibition profile, EPHB1; settings: read-out: Biochemical Inhibition Profile IC50, EPHB1
EPHB1, sequence (P54762 18-984): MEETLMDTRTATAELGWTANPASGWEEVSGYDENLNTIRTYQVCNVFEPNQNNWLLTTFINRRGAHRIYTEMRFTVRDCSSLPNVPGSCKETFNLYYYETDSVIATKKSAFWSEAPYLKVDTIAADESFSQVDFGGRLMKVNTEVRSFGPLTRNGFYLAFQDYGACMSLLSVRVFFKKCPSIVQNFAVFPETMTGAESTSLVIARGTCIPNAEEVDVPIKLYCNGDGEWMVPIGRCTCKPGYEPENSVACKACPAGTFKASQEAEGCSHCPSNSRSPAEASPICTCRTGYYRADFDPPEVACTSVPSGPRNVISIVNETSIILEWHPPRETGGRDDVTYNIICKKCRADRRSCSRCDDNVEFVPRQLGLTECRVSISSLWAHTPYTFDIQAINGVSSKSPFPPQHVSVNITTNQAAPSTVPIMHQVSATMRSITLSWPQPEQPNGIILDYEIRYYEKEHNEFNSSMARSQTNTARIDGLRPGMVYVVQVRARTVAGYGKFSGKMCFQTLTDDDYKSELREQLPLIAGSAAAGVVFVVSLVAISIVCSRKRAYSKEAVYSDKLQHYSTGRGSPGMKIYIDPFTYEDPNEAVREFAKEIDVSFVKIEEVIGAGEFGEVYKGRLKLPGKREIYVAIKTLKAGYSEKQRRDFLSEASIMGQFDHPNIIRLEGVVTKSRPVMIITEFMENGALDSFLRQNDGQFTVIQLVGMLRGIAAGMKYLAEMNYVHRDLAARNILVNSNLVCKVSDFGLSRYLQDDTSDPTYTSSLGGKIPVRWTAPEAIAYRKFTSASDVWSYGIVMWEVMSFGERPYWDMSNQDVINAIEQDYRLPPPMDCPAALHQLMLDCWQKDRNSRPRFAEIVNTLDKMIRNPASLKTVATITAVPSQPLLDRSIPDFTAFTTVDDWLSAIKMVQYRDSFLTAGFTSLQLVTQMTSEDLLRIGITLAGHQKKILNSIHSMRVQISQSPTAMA

FLT3 = FLT3 (Homo sapiens, UniProt P36888); experiment: Biochemical inhibition profile, FLT3; settings: read-out: Biochemical Inhibition Profile IC50, FLT3
FLT3, sequence (P36888 27-993): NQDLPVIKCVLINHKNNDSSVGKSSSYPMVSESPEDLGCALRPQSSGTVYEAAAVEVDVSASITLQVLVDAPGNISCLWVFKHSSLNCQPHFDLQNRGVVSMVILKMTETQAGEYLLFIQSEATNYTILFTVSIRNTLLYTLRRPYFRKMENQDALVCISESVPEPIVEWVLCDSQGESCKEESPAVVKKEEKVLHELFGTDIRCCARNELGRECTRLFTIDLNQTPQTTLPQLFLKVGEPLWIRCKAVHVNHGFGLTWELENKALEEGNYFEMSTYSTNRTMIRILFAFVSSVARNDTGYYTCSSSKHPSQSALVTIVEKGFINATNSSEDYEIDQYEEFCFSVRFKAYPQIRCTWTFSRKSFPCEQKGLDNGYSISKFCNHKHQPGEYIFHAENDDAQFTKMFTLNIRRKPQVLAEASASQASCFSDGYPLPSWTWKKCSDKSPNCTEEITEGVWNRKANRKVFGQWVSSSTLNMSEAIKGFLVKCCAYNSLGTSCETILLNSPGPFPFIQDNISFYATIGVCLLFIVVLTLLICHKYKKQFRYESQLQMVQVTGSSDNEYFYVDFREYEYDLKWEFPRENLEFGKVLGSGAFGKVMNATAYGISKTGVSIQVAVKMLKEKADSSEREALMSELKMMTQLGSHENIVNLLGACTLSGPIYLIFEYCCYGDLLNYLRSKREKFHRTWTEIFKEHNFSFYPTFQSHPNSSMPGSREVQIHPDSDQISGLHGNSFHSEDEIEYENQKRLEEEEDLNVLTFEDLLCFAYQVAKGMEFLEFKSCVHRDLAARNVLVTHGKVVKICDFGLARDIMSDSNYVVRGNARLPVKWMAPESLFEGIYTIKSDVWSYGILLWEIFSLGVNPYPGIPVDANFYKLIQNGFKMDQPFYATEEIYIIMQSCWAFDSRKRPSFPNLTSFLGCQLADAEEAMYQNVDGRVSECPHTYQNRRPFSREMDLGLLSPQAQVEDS

pERK T202Y204 in HUVEC = experiment: Cell-based target inhibition assay, HUVEC, VEGF, pERK; design: species or system human; settings: read-out: Cell-Based Target Inhibition Assays IC50, pERK T202Y204, activator VEGF
EPHA5 = EPHA5 (Homo sapiens, UniProt P54756); experiment: Biochemical inhibition profile, EPHA5; settings: read-out: Biochemical Inhibition Profile IC50, EPHA5
EPHA3 = EPHA3 (Homo sapiens, UniProt P29320); experiment: Biochemical inhibition profile, EPHA3; settings: read-out: Biochemical Inhibition Profile IC50, EPHA3
RET = RET (Homo sapiens, UniProt P07949); experiment: Biochemical inhibition profile, RET; settings: read-out: Biochemical Inhibition Profile IC50, RET
[3] = tested on: pERK T202Y204 in HUVEC (with BSA); experiment: Cell-based target inhibition assay, HUVEC, VEGF, pERK with BSA; design: species or system human; settings: read-out: Cell-Based Target Inhibition Assays IC50, pERK T202Y204 (with BSA), activator VEGF, with BSA
Adverse events = format: in vivo, human
How it was run: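 Five relapsed AML patients took test compound 50 mg/day as a once-daily oral capsule after an ~8 h fast, with breakfast at least 60 min later. A single-dose visit came first, then multidose treatment for four weeks (two weeks after amendment). Adverse events were graded by CTCAE v3.0. Dose-limiting toxicity definitions covered Grade ≥3 nonhematological events and Grade 3/4 QTc or blood-pressure changes.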

EPHA4 = EPHA4 (Homo sapiens, UniProt P54764); experiment: Biochemical inhibition profile, EPHA4; settings: read-out: Biochemical Inhibition Profile IC50, EPHA4
EPHA4, sequence (P54764 20-986): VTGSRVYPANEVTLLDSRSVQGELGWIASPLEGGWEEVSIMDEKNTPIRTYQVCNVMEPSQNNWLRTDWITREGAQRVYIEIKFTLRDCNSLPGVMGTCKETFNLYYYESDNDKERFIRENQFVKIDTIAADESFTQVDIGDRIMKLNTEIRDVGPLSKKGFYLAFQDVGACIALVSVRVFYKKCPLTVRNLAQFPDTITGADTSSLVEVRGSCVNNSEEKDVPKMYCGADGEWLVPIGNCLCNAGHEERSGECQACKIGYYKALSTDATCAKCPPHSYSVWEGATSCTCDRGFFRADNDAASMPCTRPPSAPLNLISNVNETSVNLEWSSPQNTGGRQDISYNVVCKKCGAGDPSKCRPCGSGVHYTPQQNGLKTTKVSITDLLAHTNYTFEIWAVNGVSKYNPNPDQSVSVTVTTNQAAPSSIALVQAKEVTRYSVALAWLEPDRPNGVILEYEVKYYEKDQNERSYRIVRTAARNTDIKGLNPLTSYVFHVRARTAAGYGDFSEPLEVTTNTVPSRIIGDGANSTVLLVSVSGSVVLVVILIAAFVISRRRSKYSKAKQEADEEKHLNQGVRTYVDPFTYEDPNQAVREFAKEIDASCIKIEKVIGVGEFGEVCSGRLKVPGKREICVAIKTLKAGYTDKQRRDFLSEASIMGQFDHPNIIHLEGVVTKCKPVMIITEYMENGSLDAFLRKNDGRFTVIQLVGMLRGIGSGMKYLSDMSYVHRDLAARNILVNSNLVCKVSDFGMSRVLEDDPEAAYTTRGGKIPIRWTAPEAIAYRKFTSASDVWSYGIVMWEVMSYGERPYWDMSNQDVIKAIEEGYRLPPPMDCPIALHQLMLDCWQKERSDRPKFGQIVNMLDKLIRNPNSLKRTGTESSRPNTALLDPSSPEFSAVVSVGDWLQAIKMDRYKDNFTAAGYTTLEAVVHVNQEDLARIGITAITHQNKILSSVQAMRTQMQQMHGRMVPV

PDGF-Rb = PDGF-Rb (Homo sapiens, UniProt P09619); experiment: Biochemical inhibition profile, PDGF-Rb; settings: read-out: Biochemical Inhibition Profile IC50, PDGF-Rb
EPHA7 = EPHA7 (Homo sapiens, UniProt Q15375); experiment: Biochemical inhibition profile, EPHA7; settings: read-out: Biochemical Inhibition Profile IC50, EPHA7
[4] = Maximum CTC grade 1, n = 5 patients, regardless of causality
[5] = Maximum CTC grade 2, n = 5 patients, regardless of causality
[6] = Maximum CTC grade 3, n = 5 patients, regardless of causality
[7] = Maximum CTC grade 4, n = 5 patients, regardless of causality

For `Cc1cc(-c2ccn3c(-c4ccc(CC(=O)Nc5cccc(C(F)(F)F)c5)c(F)c4)cnc3c2)ccn1` [LY2457546], the IC50 (EPHB4) is given as 9.1 nM, the IC50 [1] is given as 200 nM and the IC50 (MV4-11) is given as 0.339 nM. For the same compound, the IC50 (EPHA2) was 37.4 nM, the IC50 (VEGF-R3) was 34.1 nM and the IC50 (cKIT) was 73.8 nM. The Antileukemia response (AML blasts; five treated patients, 50 mg/day) was “No medically relevant responses”, the “Leukocyte and blast cell counts” value (AML blasts; one of the five patients (B), through day 10) was “significant but transient decrease” and the “p70S6K percent inhibition at 20 μM” value (p70S6K) was 75.9%. For the same compound, the IC50 (RAF) was 264 nM, the IC50 (KDR) was 28 nM and the “Toxicities in preclinical toxicology studies” value [2] was “reversible bone marrow toxicity, minimal liver inflammation, reversible physeal dysplasia”. The IC50 (EPHB1) was 21.4 nM, the IC50 (FLT3) was 5.1 nM and the IC50 (pERK T202Y204 in HUVEC) was 2.05 nM. The IC50 (EPHA5) was 10.7 nM, the IC50 (EPHA3) was 99.8 nM and the IC50 (RET) was 4.19 nM. The IC50 [3] was 41.4 nM, the “Chapped lips, number of patients” value (Adverse events; [4]) was 1 and the “Constipation, number of patients” value (Adverse events; [4]) was 1. The “Cough, number of patients” value (Adverse events; [4]) was 1, the “Diarrhea, number of patients” value (Adverse events; [4]) was 2 and the “Epistaxis, number of patients” value (Adverse events; [4]) was 1. For the same compound, the “Facial swelling, number of patients” value (Adverse events; [4]) was 1, the “Fatigue, number of patients” value (Adverse events; [4]) was 1 and the “Headache, number of patients” value (Adverse events; [4]) was 3. For the same compound, the “Hemangioma of liver, number of patients” value (Adverse events; [4]) was 1, the “Hematoma, number of patients” value (Adverse events; [4]) was 1 and the “Hematuria, number of patients” value (Adverse events; [4]) was 1. For the same compound, the “Hemorrhoids, number of patients” value (Adverse events; [4]) was 1, the “Hepatomegaly, number of patients” value (Adverse events; [4]) was 1 and the “Hyperhidrosis, number of patients” value (Adverse events; [4]) was 1. For the same compound, the “Hypokalemia, number of patients” value (Adverse events; [4]) was 3, the “Inguinal hernia, number of patients” value (Adverse events; [4]) was 1 and the “Musculoskeletal pain, number of patients” value (Adverse events; [4]) was 1. For the same compound, the “Nausea, number of patients” value (Adverse events; [4]) was 1, the “Nephrolithiasis, number of patients” value (Adverse events; [4]) was 1 and the “Oropharyngeal pain, number of patients” value (Adverse events; [4]) was 1. For the same compound, the “Osteoporosis, number of patients” value (Adverse events; [4]) was 1, the “Peripheral edema, number of patients” value (Adverse events; [4]) was 1 and the “Petechiae, number of patients” value (Adverse events; [4]) was 3. The “Splenomegaly, number of patients” value (Adverse events; [4]) was 1, the “Ulcerative colitis, number of patients” value (Adverse events; [4]) was 1 and the “Vertigo, number of patients” value (Adverse events; [4]) was 1. The “Anxiety, number of patients” value (Adverse events; [5]) was 2, the “Asthma, number of patients” value (Adverse events; [5]) was 1 and the “Back pain, number of patients” value (Adverse events; [5]) was 1. The “Bladder spasm, number of patients” value (Adverse events; [5]) was 1, the “Constipation, number of patients” value (Adverse events; [5]) was 1 and the “Epistaxis, number of patients” value (Adverse events; [5]) was 2. For the same compound, the “Gingival hyperplasia, number of patients” value (Adverse events; [5]) was 1, the “Hemorrhoids, number of patients” value (Adverse events; [5]) was 1 and the “Hypertension, number of patients” value (Adverse events; [5]) was 2. For the same compound, the “Insomnia, number of patients” value (Adverse events; [5]) was 1, the “Keratoconjunctivitis sicca, number of patients” value (Adverse events; [5]) was 1 and the “Stomatitis, number of patients” value (Adverse events; [5]) was 1. The “Urticaria, number of patients” value (Adverse events; [5]) was 1, the “Anal abscess, number of patients” value (Adverse events; [6]) was 1 and the “Asthenia (muscle weakness), number of patients” value (Adverse events; [6]) was 1. The “Breast cellulitis, number of patients” value (Adverse events; [6]) was 1, the “Catheter-related infection, number of patients” value (Adverse events; [6]) was 1 and the “Febrile neutropenia, number of patients” value (Adverse events; [6]) was 2. For the same compound, the “Fungal sepsis, number of patients” value (Adverse events; [6]) was 1, the “Hypotension, number of patients” value (Adverse events; [6]) was 1 and the “Neutropenic sepsis, number of patients” value (Adverse events; [6]) was 1. The “Hemorrhage, number of patients” value (Adverse events; [7]) was 1, the “Hypophosphatemia, number of patients” value (Adverse events; [7]) was 1 and the “Adverse events that were Grade 1 or 2” value (Adverse events; five patients, 50 mg/day orally) was 81%. For the same compound, the Dose-limiting toxicity (Adverse events; one patient (C) of five, 50 mg/day orally) was “generalized muscle weakness (Grade 3)”, the IC50 (EPHA4) was 157 nM and the IC50 (PDGF-Rb) was 25.7 nM. For the same compound, the IC50 (EPHA7) was 221 nM.
